The subject of data set [1] is Escherichia coli. Put plainly: Binding affinity to […] Escherichia coli FimH-lectine domain assessed as melting temperature at 100 uM by differential scanning fluorometric assay. In outline:
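Untagged FimH lectin domain (residues 1–158 of UPEC J96 FimH), 5 µg in a 50 µl reaction of HBS (20mM HEPES pH 7.5, 150mM NaCl). Compound at 100µM final, diluted from DMSO stocks, with SYPRO Orange at 5X final. Controls were FimH alone plus 0.2% DMSO. Melt curve ran from 20–90°C in 0.5 °C steps of 15 s each, with fluorescence read on the HEX channel.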

Data set [2] is described as follows: Effective permeability of the compound by PAMPA assay. The data set is classed as ADME. Also noted: unit not given here.
For data set [3], the system named is Escherichia coli. Put plainly: Inhibition of Escherichia coli FimH-mediated hemagglutinination of human red blood cells assessed as drug level required for > 90% inhibition of hemagglutinination after 30 mins by hemagglutinination inhibition assay.
The test system of data set [4] is Escherichia coli. Kind of data set: Antibacterial activity against Escherichia coli K-12 ATCC 25404 assessed as inhibition of biofilm formation after 2 hrs by confocal laser microscopic analysis. The data set is classed as functional, organism-based. The settings on record: Escherichia coli, K-12 ATCC 25404, 2 h.
The nature of data set [5]: Binding affinity to biotinylated Escherichia coli FimH-lectin domain after 30 mins by biolayer interferometry method. In a few lines: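 FimH lectin domain biotinylated 1:1, loaded at 50μg/ml in HBS (20mM HEPES pH 7.5, 150mM NaCl) onto streptavidin tips, biocytin-blocked. Compound applied as 7 twofold dilutions in HBS for 10 min association, then 30 min dissociation, 30°C with shaking. Referenced to biocytin-blocked pins for drift and nonspecific binding. Kd from global kinetic fitting.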

Another data set has as its system Mus musculus. Put plainly: Ratio of drug uptake in mouse urine to plasma at 50 mg/kg, po measured after 6 hrs. As to conditions: in vivo.

Regarding `COC(=O)c1cccc(O[C@H]2O[C@H](CO)[C@@H](O)[C@H](O)[C@@H]2O)c1`, the Tm with Escherichia coli [1] is 70.8 °C.
As to `COC(=O)c1cccc(-c2ccc(O[C@H]3O[C@H](CO)[C@@H](O)[C@H](O)[C@@H]3O)c(Cl)c2)c1`, the “log Pe” value in data set [2] is given as -4.29. For the same molecule, the EC>90 in the data set on Escherichia coli [3] amounted to 0.03 µM. For the same molecule, the half-maximal inhibitory concentration (IC50) in the data set on Escherichia coli [4] is 260 nM.
As for `COC(=O)c1cc(C(=O)OC)cc(-c2ccc(O[C@H]3O[C@H](CO)[C@@H](O)[C@H](O)[C@@H]3O)cc2)c1`, the Tm with Escherichia coli [1] came to 72.5 °C.
Turning to `COC(=O)c1cccc(-c2ccc(O[C@H]3O[C@H](CO)[C@@H](O)[C@H](O)[C@@H]3O)c(OC)c2)c1`, the EC>90 in the data set with Escherichia coli [3] is 0.19 µM. Moreover, the IC50 with Escherichia coli [4] was found to be 890 nM.
Consider `O=C(NCCO)c1cccc(-c2ccc(O[C@H]3O[C@H](CO)[C@@H](O)[C@H](O)[C@@H]3O)cc2)c1`, for which the EC>90 in the data set on Escherichia coli [3] was 0.5 µM.
Same read-out and setting: the figure for `CN1CCN(C(=O)c2cccc(-c3ccc(O[C@H]4O[C@H](CO)[C@@H](O)[C@H](O)[C@@H]4O)cc3)c2)CC1` is 4 µM.
The same measure, in the same setting: the figure for `COC(=O)c1cncc(-c2ccc(O[C@H]3O[C@H](CO)[C@@H](O)[C@H](O)[C@@H]3O)cc2)c1` is 0.19 µM.
Molecule `CS(=O)(=O)Nc1cccc(-c2ccc(O[C@H]3O[C@H](CO)[C@@H](O)[C@H](O)[C@@H]3O)cc2)c1` returned a Kd in data set [5] of 2 nM. For the same molecule, the Tm in the data set on Escherichia coli [1] was determined as 70.9 °C.
As for `OC[C@H]1O[C@H](Oc2ccc(-c3ccc4ncncc4c3)cc2)[C@@H](O)[C@@H](O)[C@@H]1O`, in the data set on Escherichia coli [3], the EC>90 worked out at 0.38 µM.
On to `OC[C@H]1O[C@H](Oc2ccc(-c3ccccc3)cc2)[C@@H](O)[C@@H](O)[C@@H]1O`, for which, in data set [5], the affinity, expressed as Kd, was 3 nM. Also, the Tm in the data set on Escherichia coli [1] was found to be 71.2 °C.
For the molecule `COC(=O)c1ccc(-c2ccc(O[C@H]3O[C@H](CO)[C@@H](O)[C@H](O)[C@@H]3O)cc2)cc1`, the equilibrium dissociation constant (Kd) in data set [5] amounted to 3.99 nM.
As to `CNC(=O)c1cccc(-c2ccc(O[C@H]3O[C@H](CO)[C@@H](O)[C@H](O)[C@@H]3O)cc2)c1`, the Tm in the data set on Escherichia coli [1] turned out to be 73.4 °C. In the data set on Escherichia coli [3], the EC>90 came to 0.5 µM. In addition, the IC50 in the data set on Escherichia coli [4] is 1350 nM.
In the case of `COC(=O)c1csc(-c2ccc(O[C@H]3O[C@H](CO)[C@@H](O)[C@H](O)[C@@H]3O)cc2)c1`, the EC>90 with Escherichia coli [3] worked out at 2 µM.
The same measure, in the same setting: the figure for `OC[C@H]1O[C@H](Oc2ccc(-c3ccc4ccncc4c3)cc2)[C@@H](O)[C@@H](O)[C@@H]1O` is 0.75 µM.
`OC[C@H]1O[C@H](Oc2ccccc2)[C@@H](O)[C@@H](O)[C@@H]1O`: in the data set with Escherichia coli [1], the Tm stood at 68.9 °C. Besides, the EC>90 with Escherichia coli [3] was determined as 30 µM.
`COC(=O)c1cccc(-c2ccc(O[C@H]3O[C@H](CO)[C@@H](O)[C@H](O)[C@@H]3O)cc2)c1` came in with a Kd in data set [5] of 0.08 nM. Further, the “log Pe” value in data set [2] was -5.42. In addition, the Tm in the data set on Escherichia coli [1] was determined as 73.4 °C. Also, the half-maximal inhibitory concentration (IC50) with Escherichia coli [4] turned out to be 940 nM.
With `COC(=O)c1cc(O[C@H]2O[C@H](CO)[C@@H](O)[C@H](O)[C@@H]2O)cc(C(=O)OC)c1`, the Kd in data set [5] amounted to 3.45 nM. Also, the Tm in the data set on Escherichia coli [1] turned out to be 73.2 °C.
In the case of `COC(=O)c1cccc(-c2ccc(O[C@H]3O[C@H](CO)[C@@H](O)[C@H](O)[C@@H]3O)c(C(F)(F)F)c2)c1`, the “log Pe” value in data set [2] was -3.91. Further, the EC>90 in the data set with Escherichia coli [3] is 0.03 µM. In addition, in the data set with Escherichia coli [4], the IC50 was found to be 170 nM.
In data set [5], `CC(=O)Nc1cccc(-c2ccc(O[C@H]3O[C@H](CO)[C@@H](O)[C@H](O)[C@@H]3O)cc2)c1` registered a Kd of 1.14 nM. For the same molecule, the Tm with Escherichia coli [1] is 72.3 °C.
Consider `O=C(Nc1cccnc1)c1cccc(-c2ccc(O[C@H]3O[C@H](CO)[C@@H](O)[C@H](O)[C@@H]3O)cc2)c1`, for which the Tm in the data set on Escherichia coli [1] was found to be 72.5 °C. For the same molecule, the EC>90 in the data set with Escherichia coli [3] was 0.37 µM.
For the molecule `O=C(Nc1ccncc1)c1cccc(-c2ccc(O[C@H]3O[C@H](CO)[C@@H](O)[C@H](O)[C@@H]3O)cc2)c1`, the EC>90 with Escherichia coli [3] was determined as 0.25 µM.
On the same count and under the same terms, the figure for `COC(=O)c1cccc(-c2ccc(O[C@H]3O[C@H](CO)[C@@H](O)[C@H](O)[C@@H]3O)c(F)c2)c1` is 0.75 µM.
Consider `COC(=O)c1cccc(-c2ccc(O[C@H]3O[C@H](CO)[C@@H](O)[C@H](O)[C@@H]3O)c(C)c2)c1`, for which the EC>90 in the data set with Escherichia coli [3] is 0.12 µM. Further, in the data set with Escherichia coli [4], the IC50 turned out to be 330 nM.
Molecule `NC(=O)c1cccc(-c2ccc(O[C@H]3O[C@H](CO)[C@@H](O)[C@H](O)[C@@H]3O)cc2)c1` returned an equilibrium dissociation constant (Kd) in data set [5] of 1 nM. In the data set with Escherichia coli [1], the Tm was found to be 71.7 °C.
Take `O=C(c1cccc(-c2ccc(O[C@H]3O[C@H](CO)[C@@H](O)[C@H](O)[C@@H]3O)cc2)c1)N1CCNCC1`: the EC>90 with Escherichia coli [3] amounted to 4 µM.
The same measure, in the same setting: the value for `NCCNC(=O)c1cccc(-c2ccc(O[C@H]3O[C@H](CO)[C@@H](O)[C@H](O)[C@@H]3O)cc2)c1` was 3 µM.
Take `COC(=O)c1cccc(-c2ccc(O[C@H]3O[C@H](CO)[C@@H](O)[C@H](O)[C@@H]3O)cc2C(=O)OC)c1`: the “log Pe” value in data set [2] is reported as -4.08. Moreover, the EC>90 in the data set on Escherichia coli [3] was determined as 1 µM.
In the case of `OCc1cccc(-c2ccc(O[C@H]3O[C@H](CO)[C@@H](O)[C@H](O)[C@@H]3O)cc2)c1`, binding in data set [5] was characterised by a dissociation constant (Kd) of 2.61 nM. The Tm in the data set with Escherichia coli [1] came out at 71.2 °C.
In the case of `COc1ccccc1-c1ccc(O[C@H]2O[C@H](CO)[C@@H](O)[C@H](O)[C@@H]2O)cc1`, the Tm in the data set with Escherichia coli [1] stood at 70.7 °C.
For the molecule `COC(=O)c1sc(-c2ccc(O[C@H]3O[C@H](CO)[C@@H](O)[C@H](O)[C@@H]3O)cc2)cc1NC(N)=O`, the EC>90 in the data set with Escherichia coli [3] was 0.02 µM.
On to `OC[C@H]1O[C@H](Oc2ccc(-c3cccc(C(F)(F)F)c3)cc2)[C@@H](O)[C@@H](O)[C@@H]1O`, for which the Kd in data set [5] turned out to be 1.56 nM. Also, the Tm with Escherichia coli [1] was determined as 68.3 °C.
In data set [5], `O=C(O)c1cc(C(=O)O)cc(-c2ccc(O[C@H]3O[C@H](CO)[C@@H](O)[C@H](O)[C@@H]3O)cc2)c1` showed an equilibrium dissociation constant (Kd) of 14.5 nM. In addition, the Tm in the data set with Escherichia coli [1] turned out to be 72.4 °C.
Regarding `CNS(=O)(=O)c1cccc(-c2ccc(O[C@H]3O[C@H](CO)[C@@H](O)[C@H](O)[C@@H]3O)cc2)c1`, the equilibrium dissociation constant (Kd) in data set [5] stood at 0.49 nM. In addition, in the data set with Escherichia coli [1], the Tm worked out at 72 °C.
In the same order, the values of `COc1cccc(-c2ccc(O[C@H]3O[C@H](CO)[C@@H](O)[C@H](O)[C@@H]3O)cc2)c1` are 1.25 nM and 71.8 °C.
In the same order, the values of `OC[C@H]1O[C@H](Oc2ccc3ccccc3c2)[C@@H](O)[C@@H](O)[C@@H]1O` are 2.72 nM and 70.8 °C.
In data set [5], `O=C(O)c1cccc(-c2ccc(O[C@H]3O[C@H](CO)[C@@H](O)[C@H](O)[C@@H]3O)cc2)c1` yielded an equilibrium dissociation constant (Kd) of 2.21 nM. Further, in the data set with Escherichia coli [1], the Tm was 70.9 °C.
As to `O=c1[nH]ccc2ccc(-c3ccc(O[C@H]4O[C@H](CO)[C@@H](O)[C@H](O)[C@@H]4O)cc3)cc12`, the EC>90 in the data set on Escherichia coli [3] turned out to be 0.1 µM.
As to `COC(=O)c1cc(-c2ccc(O[C@H]3O[C@H](CO)[C@@H](O)[C@H](O)[C@@H]3O)cc2)ccn1`, the Tm in the data set with Escherichia coli [1] came to 73.7 °C. Moreover, in the data set with Escherichia coli [3], the EC>90 amounted to 0.5 µM.
Take `COC(=O)c1ccc(-c2ccc(O[C@H]3O[C@H](CO)[C@@H](O)[C@H](O)[C@@H]3O)cc2)s1`: in the data set on Escherichia coli [3], the EC>90 came to 1 µM.
Turning to `NC(=O)Nc1csc(-c2ccc(O[C@H]3O[C@H](CO)[C@@H](O)[C@H](O)[C@@H]3O)cc2)c1`, the EC>90 in the data set with Escherichia coli [3] came to 1 µM.
As for `CNC(=O)c1cccc(-c2ccc(O[C@H]3O[C@H](CO)[C@@H](O)[C@H](O)[C@@H]3O)c(Cl)c2)c1`, the Ratio in the data set on Mus musculus stood at 10. In the data set with Escherichia coli [3], the EC>90 turned out to be 0.12 µM. Also, in the data set on Escherichia coli [4], the IC50 turned out to be 520 nM.
`OC[C@H]1O[C@H](Oc2ccc(-c3cccc4cnccc34)cc2)[C@@H](O)[C@@H](O)[C@@H]1O`: in the data set with Escherichia coli [3], the EC>90 is 0.25 µM.
In the case of `OC[C@H]1O[C@H](OCc2ccccc2)[C@@H](O)[C@@H](O)[C@@H]1O`, the dissociation constant Kd in data set [5] came to 43.7 nM.

The record behind these values is ChEMBL document CHEMBL2057137, “Lead optimization studies on FimH antagonists: discovery of potent and orally bioavailable ortho-substituted biphenyl mannosides” (J Med Chem, 2012).
